Converted amounts (≈) assume the structure as drawn. Where two headings read alike, the source gives them in different places.
Assays:
[1] = in vivo; cited from earlier work
HSV-2 [2] = test: HSV-2-infected athymic nude mice; format: in vivo
Summary of the method: (§1)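 Female NMRI athymic nude or hairless mice (~20 g, ~4 weeks; groups of five) scarified over ~1 cm² lumbosacral area with HSV-1 KOS (5×10^3 PFU) or HSV-2 G (5×10^2). Test compound 1% in 100% DMSO or CAPRISA 004-type gel, topical twice daily for 5 days from 1-2 h post-infection; same vehicle without drug as placebo. Lesions and mortality recorded over one month; Kaplan-Meier survival, log-rank test.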

HSV-1 and HSV-2 = format: cell-based; settings: Fibroblast, read-out: EC50 values (inhibition of cytopathicity), range
Summary of the method: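 HEL fibroblasts or primary human keratinocytes (from neonatal foreskin) infected at 100 TCID50 per strain and grown 3 days at 37 °C, 5% CO2, with a range of test compound concentrations. CPE scored visually. […] Means of at least two independent experiments, ± SD.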

[3] = system: HSV-2 (strain NS and RV-124); test: Virus yield reduction assay; format: cell-based
Summary of the method: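 HEL monolayers infected with HSV-2 clinical isolates NS or RV-124 at two moi for 2 h at 37 °C, then washed and given test compound in duplicate. At 24, 48 and 72 h, virus released by freeze-thaw and titrated by plaque assay on HEL cells.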

HSV-2G, HSV-2MS = test: Human tonsillar tissue ex vivo infected with HSV-2; format: cell-based; settings: 66 μg/ml
HSV-2 [4] = format: cell-based; settings: for Virus production (TCID50/ml): M/M
HSV-1F = test: Human tonsillar tissue ex vivo infected with HSV-1; format: cell-based
HEL cells = test: Cytotoxicity by cell morphology; format: cell-based, human
Summary of the method: (§2)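 Run in non-infected cultures in parallel with the antiviral assay. Cells exposed to test compound and examined microscopically at day 3. MCC is the lowest concentration giving a detectable change in cell morphology.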

HSV-2 [5] = format: cell-based; settings: day 6, M/M
HSV-2 [6] = test: HSV-2 cytopathicity in primary monocyte/macrophage cultures; format: cell-based; settings: day 6, M/M
Cytostatic activity [7] = format: cell-based; settings: human, HEL cells, non-infected
HSV-2G [8] = test: Tonsillar tissue coinfected with HSV-2G and HIV-1LAI, HSV-2 DNA release; format: cell-based; settings: 66 μg/ml; coinfected with HIV-1LAI; n=6
Summary of the method: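 Human tonsillar tissue blocks sequentially infected with HSV-2 G then HIV-1 LAI; 27 blocks per condition, 9 per well in 3 ml medium. Tenofovir at 66 µg/ml kept throughout culture; untreated donor-matched tissues as control. HSV-2 DNA release into medium measured by quantitative real-time PCR; release pooled from 27 blocks per donor; 6 donors.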

PHKs = test: Cytotoxicity by cell morphology; format: cell-based, human; settings: non-infected
Summary of the method: as §2

HSV-2G [9] = test: Organotypic epithelial raft cultures infected with HSV-2; format: cell-based
HIV-1 = settings: 1% vaginal gel, 889 women, CAPRISA 004; ref Abdool Karim et al., 2010; cited from earlier work
HSV-2G [10] = test: Human cervico-vaginal tissue ex vivo infected with HSV-2G; format: cell-based; settings: 150 μg/ml
Cytostatic activity [11] = format: cell-based; settings: human, PHKs, non-infected
HSV-2 [12] = settings: 1% vaginal gel, CAPRISA 004; ref Cates, 2010; cited from earlier work
[13] = MTT viability assay in epithelial TZM-Bl cells; format: cell-based, human; settings: up to 1,000 μg/ml; data not shown
Summary of the method: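 Confluent TZM-Bl epithelial monolayers exposed to a range of test compound concentrations for 3–4 days, then given MTT dye. Viable cells convert it to formazan, measured by optical density.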

HSV-1KOS = test: Organotypic epithelial raft cultures infected with HSV-1; format: cell-based
HIV-1LAI = test: Tonsillar tissue coinfected with HSV-2G and HIV-1LAI, p24 release; format: cell-based; settings: 66 μg/ml
Summary of the method: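 Tonsil tissue blocks (~2 mm) kept on collagen sponge at the air–liquid interface; 27 blocks per condition (9 per well). Infected with HSV-2 strain G, then HIV-1 LAI. Test compound added 12 h before infection and replenished at each medium change for the whole culture. p24 in medium over 3-day periods measured by bead-based assay. Six donors; means ± SEM.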

HSV-1 = test: HSV-1-infected athymic nude mice; format: in vivo
Summary of the method: as §1

[14] = 1% gel as in CAPRISA 004, topical
[15] = 1% in DMSO, topical, 5 days from day of infection

C[C@H](Cn1cnc2c(N)ncnc21)OCP(=O)(O)O [Tenofovir, (R)-9-[2-(phosphonylmethoxypropyl)adenine]]
AUC24hr in cervico-vaginal fluid [1]: 18600 µg·h/mL
level in cervico-vaginal fluid at 24 hr post drug exposure [1]: ~ 100 μg/ml
appearance of lesions and death vs placebo gel (HSV-2 [2]; [14]): delayed the appearance of herpesvirus-related lesions and subsequent death
morbidity and survival (HSV-2 [2]; [15]): statistically significant suppression of morbidity and prolonged the survival
EC50 (HSV-1 and HSV-2): 103 to 193 µg/mL (≈ 359 to 672 µM)
changes in cell number ([3]; HEL cells, any drug concentration): no changes in cell number
EC99 (drug concentration that decreases virus titers by two orders of magnitude) ([3]; HSV-2 RV-124 and NS, two moi, 24, 48, 72 h post-infection, PFU reduction): 214 to 390 µg/mL
reduction of replication vs donor-matched untreated tissue (HSV-2G, HSV-2MS; HSV-2G): 87 ± 12%
reduction of replication vs donor-matched untreated tissue (HSV-2G, HSV-2MS; HSV-2MS): 91.7 ± 3.2%
Virus production (TCID50/ml) (HSV-2 [4]; 0.04 μg/ml, day 6): 3.2×10^5 TCID50/ml
Virus production (TCID50/ml) (HSV-2 [4]; 0.2 μg/ml, day 6): 3×10^5 TCID50/ml
HSV-2 production (HSV-2 [4]; 1 μg/ml or 0.2 μg/ml, no significant protective effect): 2.4 to 3.0 × 10^5 TCID50/ml
Virus production (TCID50/ml) (HSV-2 [4]; 1 μg/ml, day 6): 2.4×10^5 TCID50/ml
Virus production (TCID50/ml) (HSV-2 [4]; 5 μg/ml, day 6): 7.2× 10^4 TCID50/ml
Virus production (TCID50/ml) (HSV-2 [4]; 20 μg/ml, day 6): 1.3×10^4 TCID50/ml
drop in HSV-2 production (HSV-2 [4]; 20 μg/ml, from 3.7 × 10^5 TCID50/ml in untreated): more than one log10
Virus production (TCID50/ml) (HSV-2 [4]; 100 μg/ml, day 6): No virus
Virus production (TCID50/ml) (HSV-2 [4]; 500 μg/ml, day 6 post infection): No virus
HSV-2 replication in M/M (HSV-2 [4]; 500 and 100 μg/ml): completely suppressed
reduction of replication vs donor-matched untreated tissue (HSV-1F; 66 μg/ml, HSV-1F): 99 ± 0.1%
EC50 (HSV-1F; Human alphaherpesvirus 1, in Homo sapiens, read-out: EC50 for HSV suppression): 7 µg/mL (≈ 24.4 µM)
Cell toxicity MCC (minimum cytotoxic concentration) (HEL cells; HEL, non-infected, cell morphology): >400 µg/mL
cytotoxicity as assessed from HEL cell morphology (HEL cells; highest drug concentrations used (500 μg/ml)): no signs of tenofovir cytotoxicity
Virus production (PFU/ml) (HSV-2 [5]; 0.04 μg/ml): 8.5×10^4 PFU/ml
Virus production (PFU/ml) (HSV-2 [5]; 0.2 μg/ml): 7.3×10^4 PFU/ml
Virus production (PFU/ml) (HSV-2 [5]; 1 μg/ml): 6.6×10^4 PFU/ml
Virus production (PFU/ml) (HSV-2 [5]; 5 μg/ml): 1.9×10^4 PFU/ml
Virus production (PFU/ml) (HSV-2 [5]; 20 μg/ml): 2.2×10^3 PFU/ml
Virus production (PFU/ml) (HSV-2 [5]; 100 μg/ml): No virus
Virus production (PFU/ml) (HSV-2 [5]; 500 μg/ml): No virus
Cytopathicity (CPE) (%) (HSV-2 [6]; 0.04 μg/ml): 85%
Cytopathicity (CPE) (%) (HSV-2 [6]; 0.2 μg/ml): 80%
Cytopathicity (CPE) (%) (HSV-2 [6]; 5 μg/ml): 60%
Cytopathicity (CPE) (%) (HSV-2 [6]; 20 μg/ml): 5%
Cytopathicity (CPE) (%) (HSV-2 [6]; 100 μg/ml): None
Cytopathicity (CPE) (%) (HSV-2 [6]; 500 μg/ml): None
CC50 at 3 days (Cytostatic activity [7]): 547 ± 39 µg/mL (≈ 1900 µM)
suppression of HSV-2G replication (HSV-2G [8]): 96 ± 1%
Cell toxicity MCC (minimum cytotoxic concentration) (PHKs): >200 µg/mL
activity against HSV-2 in rafts (HSV-2G [9]; 2 μg/ml): inactive
log10 reduction in virus production (HSV-2G [9]; 50 μg/ml): 1.75 log10
protection of virus-induced cytopathicity (HSV-2G [9]; 200 μg/ml): complete CPE protection
log10 reduction in virus production (HSV-2G [9]; 200 μg/ml, 5 days of treatment): 5.4 log10
protection of raft epithelium (histology) (HSV-2G [9]; 20 and 5 μg/ml): partially protective
reduction of HIV-1 sexual transmission (HIV-1): 39%
reduction of HSV-2G replication (averaged over experiments) (HSV-2G [10]): 78 ± 9%
HSV-2G DNA in culture medium (HSV-2G [10]; untreated 6.6 log10 copies/ml, n=5): 5.5 log10 copies/mL
CC50 at 3 days (Cytostatic activity [11]): > 50 µg/mL
reduction of the risk of acquisition of HSV-2 (HSV-2 [12]): 51%
MTT dye viability testing [13]: did not show measurable toxicity
log10 reduction in virus production (HSV-1KOS; 50 μg/ml): 0.81 log10
protection of virus-induced cytopathicity (HSV-1KOS; 200 μg/ml): complete CPE protection
log10 reduction in virus production (HSV-1KOS; 200 μg/ml, 5 days of treatment): 2.6 log10
inhibition of HIV-1LAI (HIV-1LAI): inhibited completely
appearance of lesions and death vs placebo gel (HSV-1; [14]): delayed the appearance of herpesvirus-related lesions and subsequent death
morbidity and survival (HSV-1; [15]): statistically significant suppression of morbidity and prolonged the survival

— PMC3201796 (Cell host & microbe, 2011)
